Values without a mark were called inactive. Records with an inconclusive call do not appear. Active and inactive are the calls of the source.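 Rule for the calls, unless noted: active = inhibition over a set limit, the all-compound mean plus 3 SD, in both replicate runs; inconclusive = over that limit in just one replicate run; inactive = at or under that limit in both runs.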

18 molecules from PubChem BioAssay can be followed below.

Experiment [1] can be described thus: S. cerevisiae growth inhibition in permissive medium (OD615), pilot counter-assay for S. cerevisiae lifespan shortening project, permissive growth control (AID 705;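 active = growth inhibition above 25% in both replicates, a cutoff set 3 SD above the mean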). To be noted: OD615, 24 h, at 10 µM, active compounds read high. The method in brief: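 System: Engineered DeaD yeast | Buffer or medium: SC raffinose/galactose permissive medium | Doses: 10 µM single dose, 0.25% DMSO | Times: 24 h exposure, 30 °C | Measured by: OD615 turbidity read | Read-out: Yeast growth inhibition indicated by reduced 24 h OD615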

Experiment [2] is described as follows: S. cerevisiae growth inhibition in restrictive medium, OD615, pilot screen, restrictive growth control, yeast lifespan reduction project (AID 706;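 active = growth inhibition above a set limit, 3 SD over mean compound inhibition, in both replicates, cut at about 43% in these data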;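 note: modified DeaD lifespan yeast strain shifted to restrictive glucose medium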). The following applies: OD615, 48 h, at 10 µM, active compounds read high. The essentials: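 Assay system: engineered S. cerevisiae DeaD strain; Buffer or medium: CSMM-D glucose medium; Dosing: 10 µM compound, 0.25% DMSO; Times: cell pre-growth 4 h, compound exposure 48 h, 30 °C; Detection: absorbance (optical density) measured at 615 nm.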

Experiment [3] in a line: doxorubicin toxicity protection in MRP-1 cells – H69AR cells, CellTiter-Glo, duplicate, MRP-1 activator project, pilot screen (AID 807;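 active = viability increase at or above a cutoff of the median across tested compounds plus 3 SD, cut at about 8.5% in these data, passing the limit was not always enough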;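 note: compound pretreatment 18-22 h then 72 h combined with doxorubicin; 0% = doxorubicin alone and 100% = vehicle without doxorubicin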). To be noted: H69AR viability with doxorubicin, CellTiter-Glo luminescence; at 10 µM; active compounds read high. (ATP-based viability assays read luminescence as a measure of living cells.)
Experiment [4] can be described thus: viability of HCT116 without oncogenic beta-catenin – human colon tumor cells, pilot screen (AID 823;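 active = cell viability at or below a set limit in both duplicate runs, the limit being the all-compound median minus 4 SD, cut at about 23% in these data, passing the limit was not always enough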;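 note: 0% = wells killed by 20 µM Hyamine and 100% = untreated DMSO cell wells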). To be noted: HCT116 beta-catenin knockout viability, CellTiter-Glo, 60 h; at 10 µM; active compounds read low.
Experiment [5] in a line: viability of PTEN-null HCT116 cells – cell-based, HCT116 clonal line, CellTiter-Glo, pilot screen (AID 824;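 active = viability at or below 27.92% in each of two runs, the all-compound median minus 4 SD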;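 note: 0% = 20 µM Hyamine control and 100% = vehicle cell control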). To be noted: HCT116 PTEN-deleted viability, 60 h, at 10 µM, active compounds read low.
Experiment [6] in a line: RAM pathway blockade in budding yeast – dse1pr::URA3 reporter, 5-FOA selection, pilot screen (AID 869).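 Note: 0% = DMSO wells with no growth and 100% = 10 µM 1-NA-PP1 with full growth; RAM network block rescues cells from 5-FOA so hits raise OD615 growth.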 The following applies: S. cerevisiae dse1pr::URA3 5-FOA growth, OD615, 2 d; at 10 µM; active compounds read high; strain carries analog-sensitive mutant Cbk1 kinase.
Experiment [7] in a line: RAM signaling pathway blockade in yeast – S. cerevisiae, Pdr1DBD-CYC8 efflux-inhibited sensitized strain, primary screen (AID 1298;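 active = RAM network inhibition above 8.4% in each of two replicates, 3 SD over the compound average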;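 note: 0% = DMSO untreated cells without growth and 100% = 10 µM 1-NA-PP1 full growth; higher means more yeast growth rescued from 5-FOA killing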). To be noted: S. cerevisiae cbk1-as DSE1-URA3 strain, 5-FOA growth OD615, 2 d; at 50 µM; active compounds read high.

Usually viability stands for a read-out of living cells in per cent, often relative to untreated cells. A word on the inhibition: it is the relative decrease from the control value, in per cent. Turning to `CCOc1ccccc1Nc1ncnc2c1cnn2-c1ccccc1`, the growth inhibition is -6.82% in experiment [1] and -5.11% in experiment [2]. Also, the viability increase in experiment [3] is 3.06%. Further, the values for the viability in experiment [4] and in experiment [5] were 93.6% and 91.1%, respectively. For the same molecule, the inhibition in experiment [6] is 2.2%. Besides, in experiment [7], the RAM network inhibition is 5.59%.
As to `O=C(O)CSc1cccc2cccnc12`, the results for the growth inhibition in experiment [1] and in experiment [2] were 15.6% and 44.6% (active), respectively. Moreover, the viability increase in experiment [3] is -0.24%. In addition, the viability in experiment [4] is 96.5%; in experiment [5], 102%. Moreover, the inhibition in experiment [6] was 1.17%. In addition, the RAM network inhibition in experiment [7] was 1.05%.
Take `O=C1CN(C(=O)c2ccc(Br)o2)C(c2ccccc2)c2cc(Br)ccc2N1` (stereo unspecified): the results for the growth inhibition in experiment [1] and in experiment [2] were -9.54% and -12.8%, respectively. Further, the viability increase in experiment [3] is -8.1%. Besides, the values for the viability in experiment [4] and in experiment [5] were 58.3% and 55.6%, respectively. Moreover, in experiment [6], the inhibition was 4.09%. In experiment [7], the RAM network inhibition is 6.05%.
As to `c1cncc(-c2noc(-c3ccco3)n2)c1`, the growth inhibition in experiment [1] was -5.2%; in experiment [2], 7%. Moreover, the viability increase in experiment [3] was 1.76%. The figures for the viability in experiment [4] and in experiment [5] were 96.7% and 94.2%, respectively. For the same molecule, the inhibition in experiment [6] was 1.41%. Moreover, the RAM network inhibition in experiment [7] was 4.61%.
Consider `CSC1=NCCN1C(=O)C(C)(C)Oc1ccc(Cl)cc1`, for which the growth inhibition was 7.64% in experiment [1] and 4.49% in experiment [2]. Further, the viability increase in experiment [3] was -4.07%. In addition, the values for the viability in experiment [4] and in experiment [5] were 91.2% and 84.7%, respectively. In addition, the inhibition in experiment [6] was 0.3%. Also, in experiment [7], the RAM network inhibition is -0.37%.
Regarding `Cc1cc(NC(=O)CSc2nnc(C)c(=O)[nH]2)no1`, the growth inhibition is -0.975% in experiment [1] and 1.15% in experiment [2]. Further, the viability increase in experiment [3] is 0.9%. Further, the viability was 112% in experiment [4] and 101% in experiment [5]. The inhibition in experiment [6] is 2.48%. In experiment [7], the RAM network inhibition is 1.75%.
Regarding `COc1ccccc1C(=O)n1nc(C)cc1C`, the growth inhibition in experiment [1] is -3.16%; in experiment [2], -0.83%. In addition, in experiment [3], the viability increase was 0.58%. For the same molecule, the viability in experiment [4] was 92%; in experiment [5], 95.8%. For the same molecule, in experiment [6], the inhibition was -0.645%. Moreover, in experiment [7], the RAM network inhibition is 3.78%.
Regarding `O=C(O)c1ccc(N2CCCCCC2)c(N2C(=O)c3ccccc3C2=O)c1`, the growth inhibition is -18% in experiment [1] and 4.7% in experiment [2]. Moreover, the viability increase in experiment [3] was -0.78%. The viability in experiment [4] is 108%; in experiment [5], 98.2%. In experiment [6], the inhibition is 0.945%. Moreover, the RAM network inhibition in experiment [7] is 3.42%.
With `COc1cc2c(cc1OC)CN(S(C)(=O)=O)CC2`, the growth inhibition is -0.905% in experiment [1] and -20.7% in experiment [2]. For the same molecule, the viability increase in experiment [3] was -2.27%. Further, the viability is 110% in experiment [4] and 94.7% in experiment [5]. The inhibition in experiment [6] was 1.33%. For the same molecule, the RAM network inhibition in experiment [7] was 1.26%.
For `CC1(C)CC(=O)N(c2ccccc2)C1(C)O` (stereo unspecified), the growth inhibition in experiment [1] was -8.08%; in experiment [2], -4.3%. The viability increase in experiment [3] is 0.17%. Also, the viability in experiment [4] is 93.7%; in experiment [5] it was 104%. Also, the inhibition in experiment [6] is 0.395%. Further, in experiment [7], the RAM network inhibition was 1.53%.
Consider `CN(C)C(CNC(=O)c1cccs1)c1cccnc1` (stereo unspecified), for which the growth inhibition in experiment [1] was -14.2%; in experiment [2], -20.4%. The viability increase in experiment [3] was -0.5%. Also, the values for the viability in experiment [4] and in experiment [5] were 105% and 97.4%, respectively. The inhibition in experiment [6] is 3.75%. For the same molecule, the RAM network inhibition in experiment [7] was 0.26%.
In the case of `COc1ccc(C2CC(=O)C=C(NCC3CCCO3)C2)cc1` (stereo unspecified), the values for the growth inhibition in experiment [1] and in experiment [2] were -10.4% and -1.65%, respectively. Moreover, the viability increase in experiment [3] is -0.23%. Further, the viability in experiment [4] is 96.2%; in experiment [5] it was 100%. Further, the inhibition in experiment [6] was 1.43%. In experiment [7], the RAM network inhibition was 1.32%.
As to `CCCc1cc(C(=O)Nc2cccnc2)no1`, the growth inhibition is 0.43% in experiment [1] and -0.16% in experiment [2]. Further, in experiment [3], the viability increase is -1.86%. The viability in experiment [4] is 100%; in experiment [5], 94.9%. In addition, the inhibition in experiment [6] is 0.915%. In addition, in experiment [7], the RAM network inhibition is -0.87%.
Regarding `Cc1ccc(CNC(=O)c2cc3c(-c4ccc(Cl)cc4)nn(C)c3s2)o1`, the growth inhibition in experiment [1] was -7.97%; in experiment [2], -5.61%. In addition, the viability increase in experiment [3] was -6.4%. Moreover, the viability in experiment [4] was 53.9%; in experiment [5] it was 48.7%. In addition, in experiment [6], the inhibition was 3.25%. Further, the RAM network inhibition in experiment [7] is 2.13%.
As for `O=c1c2[nH]c3ccc(F)cc3c2ncn1CCN1CCN(Cc2ccccc2)CC1`, the growth inhibition is -2.19% in experiment [1] and 1.39% in experiment [2]. Besides, in experiment [3], the viability increase is -3.25%. In addition, the viability in experiment [4] is 86.3%; in experiment [5], 80.3%. Besides, the inhibition in experiment [6] was 1.52%. Besides, the RAM network inhibition in experiment [7] is 1.11%.
Consider `CCCn1c(C(O)c2ccc3c(c2)OCO3)nc2ccccc21` (stereo unspecified), for which the results for the growth inhibition in experiment [1] and in experiment [2] were 1.37% and -13.8%, respectively. Moreover, in experiment [3], the viability increase was 0.23%. Moreover, the viability was 100% in experiment [4] and 102% in experiment [5]. For the same molecule, the inhibition in experiment [6] is 2.31%. The RAM network inhibition in experiment [7] was 0.88%.
Take `FC(F)(F)c1nnc2ccc(-n3ccnc3)nn12`: the values for the growth inhibition in experiment [1] and in experiment [2] were -9.92% and -28.6%, respectively. Further, the viability increase in experiment [3] is -1.45%. Besides, the viability in experiment [4] is 103%; in experiment [5] it was 88.4%. Besides, the inhibition in experiment [6] was 0.61%. The RAM network inhibition in experiment [7] was 3.79%.
With `O=C(NCc1ccc2c(c1)OCO2)C1CCC(CNc2c(N3CCCC3)c(=O)c2=O)CC1` (stereo unspecified), the growth inhibition was -5.55% in experiment [1] and -7.12% in experiment [2]. For the same molecule, the viability increase in experiment [3] was -1.29%. The viability in experiment [4] is 104%; in experiment [5], 102%. The inhibition in experiment [6] is 3.97%. Further, the RAM network inhibition in experiment [7] was 1.53%.
